Values after ≈ are worked out from the molar mass of the structure shown.
Legend:
[1] = molecular target: DNA gyrase (Escherichia coli, UniProt P0AES4+P0AES6); assay: Inhibitory concentration in supercoiling inhibition Escherichia coli DNA gyrase assay; format: protein-complex assay; conditions: read-out: I50 (converted)
Method in brief: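 Gyrase A and B subunits purified from E. coli H560, each titrated to fully supercoil relaxed Col E1 plasmid (~0.3 μg/mL). Drug in 0.1 N KOH, 40 min at 30 °C, then ATP for 10 min. SDS/proteinase K quench, 1% agarose gel, ethidium stain. Serial dilutions start at 200 μg/mL. I50 is the mean of the initial-inhibition and 100%-inhibition concentrations.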

[2] = molecular target: DNA gyrase (Escherichia coli) (UniProt P0AES6+P0AES4)
[3] = tested on: Escherichia coli; assay: Antibacterial activity against Escherichia coli (H560)
[4] = tested on: Escherichia coli; assay: Antibacterial activity against Escherichia coli (vogel)
[5] = tested on: Klebsiella pneumoniae; assay: Antibacterial activity against Klebsiella pneumonia (MGH-2)
[6] = tested on: Staphylococcus aureus; assay: Antibacterial activity against Staphylococcus aureus (H228)
[7] = tested on: Pseudomonas aeruginosa; assay: Antibacterial activity against Pseudomonas aeruginosa (UI-18)
[8] = tested on: Streptococcus pneumoniae; assay: Antibacterial activity against Streptococcus pneumoniae (SV-1)

IC50 [1]	gyrase cleavage conc [2]	MIC [3]	MIC [4]	MIC [5]	MIC [6]	MIC [7]	MIC [8]	SMILES
> 381 µM	43 µg/mL							CCn1nc(C(=O)O)c(=O)c2cc3c(cc21)OCO3 [CINOXACIN]
> 34 µM	2.5 µg/mL	0.2 µg/mL (≈ 0.68 µM)	0.2 µg/mL (≈ 0.68 µM)	0.4 µg/mL (≈ 1.36 µM)	0.4 µg/mL (≈ 1.36 µM)	6.3 µg/mL (≈ 21.4 µM)	12.5 µg/mL (≈ 42.5 µM)	CCn1cc(C(=O)O)c(=O)c2ccc(-c3ccncc3)cc21 [ROSOXACIN]
16.4 µM	2.5 µg/mL	0.4 µg/mL (≈ 1.31 µM)	3.1 µg/mL (≈ 10.2 µM)	3.1 µg/mL (≈ 10.2 µM)	0.2 µg/mL (≈ 0.655 µM)	6.3 µg/mL (≈ 20.6 µM)	3.1 µg/mL (≈ 10.2 µM)	CCn1cc(C(=O)O)c(=O)c2cc(F)c(N3CCCC3)nc21
10.3 µM	2.5 µg/mL							CN1CCN(c2c(F)cc3c(=O)c(C(=O)O)cn(CCF)c3c2F)CC1 [FLEROXACIN]
93.2 µM	2.5 µg/mL	1.6 µg/mL (≈ 5.33 µM)	1.6 µg/mL (≈ 5.33 µM)	1.6 µg/mL (≈ 5.33 µM)	0.4 µg/mL (≈ 1.33 µM)	12.5 µg/mL (≈ 41.6 µM)	12.5 µg/mL (≈ 41.6 µM)	CCn1cc(C(=O)O)c(=O)c2cc(F)c(-n3cccc3)cc21 [IRLOXACIN]
201 µM	5 µg/mL	0.4 µg/mL (≈ 1.24 µM)	0.1 µg/mL (≈ 0.309 µM)	0.4 µg/mL (≈ 1.24 µM)	0.05 µg/mL (≈ 0.155 µM)	1.6 µg/mL (≈ 4.95 µM)	1.6 µg/mL (≈ 4.95 µM)	CCn1cc(C(=O)O)c(=O)c2cc(F)c(N3CCSC3)nc21
85.4 µM	5 µg/mL	1.6 µg/mL (≈ 5.26 µM)	1.6 µg/mL (≈ 5.26 µM)	> 100 µg/mL	0.8 µg/mL (≈ 2.63 µM)	> 100 µg/mL	12.5 µg/mL (≈ 41.1 µM)	CCn1cc(C(=O)O)c(=O)c2cc(F)c(N3CCCC3)cc21
> 347 µM	38 µg/mL							CCn1cc(C(=O)O)c(=O)c2cnc(N3CCCC3)nc21 [PIROMIDIC ACID]
> 330 µM	50 µg/mL							CCn1cc(C(=O)O)c(=O)c2cnc(N3CCNCC3)nc21 [PIPEMIDIC ACID]
190 µM	10 µg/mL	0.4 µg/mL (≈ 1.52 µM)	0.4 µg/mL (≈ 1.52 µM)	0.2 µg/mL (≈ 0.76 µM)	6.3 µg/mL (≈ 23.9 µM)	12.5 µg/mL (≈ 47.5 µM)	100 µg/mL (≈ 380 µM)	COn1cc(C(=O)O)c(=O)c2cc3c(cc21)OCO3 [MILOXACIN]
18.8 µM			0.1 µg/mL (≈ 0.299 µM)	0.2 µg/mL (≈ 0.598 µM)	1.6 µg/mL (≈ 4.79 µM)	0.8 µg/mL (≈ 2.39 µM)	12.5 µg/mL (≈ 37.4 µM)	CNn1cc(C(=O)O)c(=O)c2cc(F)c(N3CCN(C)CC3)cc21 [AMIFLOXACIN]
87.4 µM	5 µg/mL							CCn1cc(C(=O)O)c(=O)c2cc(F)c(N3CCNCC3)nc21 [ENOXACIN]

SMILES	IC50 [1]	gyrase cleavage conc [2]	MIC [3]	MIC [4]	MIC [5]	MIC [6]	MIC [7]	MIC [8]
CCn1cc(C(=O)O)c(=O)c2cc3c(cc21)OCO3 [OXOLINIC ACID]	95.7 µM	10 µg/mL						
CCn1cc(C(=O)O)c(=O)c2cc(F)c(N3CCNCC3)c(F)c21	18.7 µM	1 µg/mL	0.1 µg/mL (≈ 0.296 µM)	0.2 µg/mL (≈ 0.593 µM)	0.1 µg/mL (≈ 0.296 µM)	3.1 µg/mL (≈ 9.19 µM)	1.6 µg/mL (≈ 4.74 µM)	3.1 µg/mL (≈ 9.19 µM)

Reference: ChEMBL document CHEMBL1123417, “New structure-activity relationships of the quinolone antibacterials using the target enzyme. The development and application of a DNA gyrase assay” (J Med Chem, 1986)
